Calls of active or inactive are those of the source. No cut-off for these calls is given here.
Tests used:
[1] = Cytotoxicity against african green monkey BSC1 cells assessed as ATP levels […] by CellTitre-Glo Luminescent Cell Viability assay; type: cell-based, BSC-1; conditions: chlorocebus aethiops
Vaccinia virus [2] = assay: Antiviral activity against Vaccinia virus WR expressing luciferase reporter virus v3 infected in rabbit RK13 cells assessed as inhibition of early stages of VACV replication at 10 uM incubated for 30 mins prior to inoculation measured after 2 hrs by luciferase reporter gene assay relative to control; type: functional; conditions: Orthopoxvirus vaccinia, RK-13
Vaccinia virus [3] = assay: Antiviral activity against Vaccinia virus WR infected in african green monkey BSC1 cells after 4 days by plaque reduction assay; type: functional, organism-based; conditions: Orthopoxvirus vaccinia, BSC-1, 96 h
BSC-1 [4] = assay: Cytotoxicity against african green monkey BSC1 cells infected with Vaccinia virus-WR after 4 days; type: cell-based; conditions: chlorocebus aethiops, bsc-1, 96 h
Vaccinia virus [5] = assay: Ratio of cidofovir IC50 to compound IC50 for Vaccinia virus WR; type: functional, Orthopoxvirus vaccinia
BSC-1 [6] = assay: Cytotoxicity against african green monkey BSC1 cells infected with Vaccinia virus-WR luciferase reporter virus v3 assessed as visible cytotoxic effect at 10 uM incubated for 30 mins prior to inoculation measured after 2 hrs by phase contrast microscopic analysis; type: cell-based; conditions: chlorocebus aethiops, bsc-1, 2 h
[7] = Cytotoxicity against human HFFF cells assessed as cell viability by CellTitre-Glo Luminescent Cell Viability assay; type: cell-based
Measles morbillivirus [8] = assay: Antiviral activity against wild type Measles virus mWTFb infected in simian B95a cells assessed as virus-induced cytopathogenicity incubated for 30 mins prior to inoculation measured after 3 days by phase contrast microscopy; type: functional, organism-based
[9] = Selectivity index, ratio of CC50 for african green monkey BSC1 cells to IC50 for Vaccinia virus-WR; type: functional, BSC-1
Human adenovirus 5 [10] = assay: Antiviral activity against Adenovirus type 5 ATCC VR-5 infected in african green monkey BSC1 cells assessed as virus-induced cytopathogenicity incubated for 30 mins prior to inoculation measured after 3 days by phase contrast microscopy; type: functional, BSC-1
Method in brief: (§1)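 Cells grown to 80% confluence in 96-well plates and pretreated 30 min with drug-containing medium. Infection was 100 pfu (HSV-1/2, adenovirus 5) or 100 sfu (measles) per well, then 3 days in DMEM without FBS or antibiotics with drug at 1–100 µM. CPE was scored by phase contrast against virus-only controls. TCID50 is the 50% CPE reduction, averaged over 3 experiments by Reed–Muench.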

Human adenovirus 5 [11] = assay: Antiviral activity against Adenovirus type 5 ATCC VR-5 infected in human HFFF cells assessed as virus-induced cytopathogenicity incubated for 30 mins prior to inoculation measured after 3 days by phase contrast microscopy; type: functional; method in brief: as §1
Measles morbillivirus [12] = assay: Antiviral activity against Measles virus Edmonston infected in simian B95a cells assessed as virus-induced cytopathogenicity incubated for 30 mins prior to inoculation measured after 3 days by phase contrast microscopy; type: functional; method in brief: as §1
Human alphaherpesvirus 2 [13] = assay: Antiviral activity against HSV 2 NCPV 132349 infected in human HFFF cells assessed as virus-induced cytopathogenicity incubated for 30 mins prior to inoculation measured after 3 days by phase contrast microscopy; type: functional; method in brief: as §1
Human alphaherpesvirus 1 [14] = assay: Antiviral activity against HSV 1 NCPV 17+ infected in human HFFF cells assessed as virus-induced cytopathogenicity incubated for 30 mins prior to inoculation measured after 3 days by phase contrast microscopy; type: functional; method in brief: as §1
Human alphaherpesvirus 2 [15] = assay: Antiviral activity against HSV 2 NCPV 132349 infected in african green monkey BSC-1 cells assessed as virus-induced cytopathogenicity incubated for 30 mins prior to inoculation measured after 3 days by phase contrast microscopy; type: functional; method in brief: as §1
Measles morbillivirus [16] = assay: Antiviral activity against Measles virus Edmonston infected in african green monkey BSC-1 cells assessed as virus-induced cytopathogenicity incubated for 30 mins prior to inoculation measured after 3 days by phase contrast microscopy; type: functional; method in brief: as §1
Measles morbillivirus [17] = assay: Ratio of ribavirin TCID50 to compound TCID50 for wild type Measles virus mWTFb; type: functional
Human alphaherpesvirus 1 [18] = assay: Antiviral activity against HSV 1 NCPV 17+ infected in african green monkey BSC-1 cells assessed as virus-induced cytopathogenicity incubated for 30 mins prior to inoculation measured after 3 days by phase contrast microscopy; type: functional; method in brief: as §1

Structure (SMILES)	inhibition at 10 µM (Vaccinia virus [2])	IC50 (Vaccinia virus [3])	Activity (BSC-1 [4])	Activity (BSC-1 [6])	also measured
CCCCCCOCCCCCCCCCc1cc2cn([C@@H]3CC[C@H](CO)O3)c(=O)nc2o1	35.7%	0.19 µM	Non-toxic	Non-toxic	CC50 at 96 h [1]: 74.1 µM; Ratio IC50 (Vaccinia virus [5]): 60; CC50 [7]: > 100 µM
COC[C@H]1OC(=O)c2coc3c2[C@@]1(C)C1=C(C3=O)[C@@H]2CCC(=O)[C@@]2(C)C[C@H]1OC(C)=O [WORTMANNIN]	–	–	–	–	IC50 (Measles morbillivirus [8]): 75 µM
CCCCCCCCCCc1cc2cn([C@@H]3CC[C@H](CO)O3)c(=O)nc2o1	45.7%	–	–	Non-toxic	–
CCCCCCCc1cc2cn([C@@H]3CC[C@H](CO)O3)c(=O)nc2o1	43.2%	–	–	Non-toxic	–
CC(C)COCCCCCCCCCc1cc2cn([C@@H]3CC[C@H](CO)O3)c(=O)nc2o1	64.3%	–	–	Non-toxic	–
CCCCOCCCCCCCCCc1cc2cn([C@@H]3CC[C@H](CO)O3)c(=O)nc2o1	27.5%	1.8 µM	Non-toxic	Non-toxic	CC50 at 96 h [1]: > 100 µM; CC50 [7]: > 100 µM
CCCCCCCCCCOCCCCc1cc2cn([C@@H]3CC[C@H](CO)O3)c(=O)nc2o1	26.1%	2.2 µM	Non-toxic	Non-toxic	–
CC(C)(C)OCCCCCCCCCc1cc2cn([C@@H]3CC[C@H](CO)O3)c(=O)nc2o1	70.7%	–	–	Non-toxic	–
CCCCCCCCc1cc2cn([C@@H]3CC[C@H](CO)O3)c(=O)nc2o1	41.9%	–	–	Non-toxic	–
CCCCCOCCCCCCCCCc1cc2cn([C@@H]3CC[C@H](CO)O3)c(=O)nc2o1	27.7%	0.19 µM	Non-toxic	Non-toxic	CC50 at 96 h [1]: > 100 µM; Ratio CC50/IC50 [9]: >500; TCID50 (Human adenovirus 5 [10]): >50 µM; TCID50 (Human adenovirus 5 [11]): >50 µM; TCID50 (Measles morbillivirus [12]): >50 µM; Ratio IC50 (Vaccinia virus [5]): 60; TCID50 (Human alphaherpesvirus 2 [13]): >50 µM; TCID50 (Human alphaherpesvirus 1 [14]): >50 µM; TCID50 (Human alphaherpesvirus 2 [15]): >50 µM; TCID50 (Measles morbillivirus [16]): >50 µM; CC50 [7]: > 100 µM; Ratio (Measles morbillivirus [17]): 150; TCID50 (Human alphaherpesvirus 1 [18]): >50 µM
CCCCCCc1cc2cn([C@@H]3CC[C@H](CO)O3)c(=O)nc2o1	70.7%	–	–	Non-toxic	–
CCCCCCCCCCCCc1cc2cn([C@@H]3CC[C@H](CO)O3)c(=O)nc2o1	96.4%	–	–	Non-toxic	–
CCC(C)OCCCCCCCCCc1cc2cn([C@@H]3CC[C@H](CO)O3)c(=O)nc2o1 (some centres not stated)	69.9%	–	–	Non-toxic	–
CCCOCCCCCCCCCc1cc2cn([C@@H]3CC[C@H](CO)O3)c(=O)nc2o1	46.8%	1.9 µM	Non-toxic	Non-toxic	CC50 at 96 h [1]: 89.1 µM; CC50 [7]: > 100 µM
Nc1ccn(C[C@@H](CO)OCP(=O)(O)O)c(=O)n1 [CIDOFOVIR]	94.6%	11.5 µM	–	–	CC50 at 96 h [1]: > 100 µM; inhibition (Measles morbillivirus [8]): inactive; CC50 [7]: > 100 µM
CC(C)OCCCCCCCCCc1cc2cn([C@@H]3CC[C@H](CO)O3)c(=O)nc2o1	79.9%	–	–	Non-toxic	–
CCCCCc1ccc(-c2cc3cn([C@@H]4CC[C@H](CO)O4)c(=O)nc3o2)cc1	73.6%	–	–	Non-toxic	–
COCCCCCCCCCCCCCc1cc2cn([C@@H]3CC[C@H](CO)O3)c(=O)nc2o1	60.5%	–	–	Non-toxic	–
CCOCCCCCCCCCc1cc2cn([C@@H]3CC[C@H](CO)O3)c(=O)nc2o1	79.9%	12.9 µM	Non-toxic	Non-toxic	CC50 at 96 h [1]: 79.4 µM; CC50 [7]: > 100 µM
CCCCCCCCCCCCCOCc1cc2cn([C@@H]3CC[C@H](CO)O3)c(=O)nc2o1	43.9%	3.4 µM	Non-toxic	Non-toxic	–
NC(=O)c1ncn([C@@H]2O[C@H](CO)[C@@H](O)[C@H]2O)n1 [RIBAVIRIN]	–	–	–	–	IC50 (Measles morbillivirus [8]): 1160 µM
CCCCCCCCCc1cc2cn([C@@H]3CC[C@H](CO)O3)c(=O)nc2o1	38.1%	–	–	Non-toxic	–
CCCCCCOCCCCCCCCc1cc2cn([C@@H]3CC[C@H](CO)O3)c(=O)nc2o1	37.2%	1.7 µM	Non-toxic	Non-toxic	–
CCCCc1ccc(-c2cc3cn([C@@H]4CC[C@H](CO)O4)c(=O)nc3o2)cc1	43.7%	–	–	Non-toxic	–
